From ChEMBL document CHEMBL4257537, “Design, synthesis, and biological evaluation of m-amidophenol derivatives as a new class of antitubercular agents” (Medchemcomm, 2018)
In brackets after ≈: the same amount, converted by molar mass.

How the values were obtained:
[1] = tested on: Mycobacterium tuberculosis; experiment: Antitubercular activity against Mycobacterium tuberculosis H37Ra after 5 days by luminescence assay; type: functional; details: 120 h
Method in brief: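 Compounds were 10-point two-fold dilutions in 7H9-Tw-OADC, top 100 µg/mL, final DMSO 2%. Controls were INH 1 µg/mL (zero growth) and DMSO (maximum growth). RLU was read daily in triplicate over days 0–5. Percent growth was fitted to a Gompertz model, and MIC was taken where the inflection point meets the lower asymptote.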

[2] = tested on: Mycobacterium tuberculosis; experiment: Antimycobacterial activity against Mycobacterium tuberculosis H37Rv after 7 days by microplate alamar blue assay; type: functional; details: 168 h
Method in brief: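 Each well held a 1/100 culture dilution plus 10-point two-fold DMSO dilutions (top 100 µg/mL, final DMSO 2%). INH and RIF were the positive controls. After 7 days at 37 °C, Tween 80 and alamarBlue were added for 16–24 h. MIC was the lowest concentration preventing the blue-to-pink change.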

Staphylococcus aureus = experiment: Toxicity in Staphylococcus aureus after 18 to 24 hrs by two-fold serial dilution method; type: organism-based
Escherichia coli = experiment: Toxicity in Escherichia coli after 18 to 24 hrs by two-fold serial dilution method; type: organism-based
Enterococcus faecalis = experiment: Toxicity in Enterococcus faecalis after 18 to 24 hrs by two-fold serial dilution method; type: organism-based
HepG2 = experiment: Cytotoxicity against human HepG2 cells after 72 hrs by MTT assay; type: cell-based; details: HepG2, 72 h
RAW264.7 = experiment: Cytotoxicity against mouse RAW264.7 cells after 72 hrs by MTT assay; type: cell-based; details: RAW264.7, 72 h
[3] = Selectivity index, ratio of IC50 for human HepG2 cells to MIC for Mycobacterium tuberculosis H37Ra; type: toxicity; details: read-out: Selectivity Index
[4] = Selectivity index, ratio of IC50 for mouse RAW264.7 cells to MIC for Mycobacterium tuberculosis H37Ra; type: toxicity; details: read-out: Selectivity Index

Row | Compound | MIC [1] [µg/mL] | other results
1 | O=C(Nc1cccc(O)c1)c1ccccc1 | > 50 | –
2 | CC(C)CCc1cc(O)cc(NC(=O)C2CCCCC2)c1 | > 50 | –
3 | O=C(Nc1cc(O)cc(Cc2ccccc2)c1)C(F)(F)F | > 50 | –
4 | O=C(Nc1cc(O)cc(Cc2ccccc2)c1)c1ccco1 | 10 (≈ 34.1 µM) | –
5 | CC(C)(C)C(=O)Nc1cc(O)cc(Cc2ccccc2)c1 | 2.5 (≈ 8.82 µM) | –
6 | O=C(O)c1cc(Cc2ccccc2)cc(NC(=O)c2ccccc2)c1 | > 50 | –
7 | O=C(Nc1cc(O)cc(Cc2ccccc2)c1)c1ccc(C2CCCCC2)cc1 | > 50 | –
8 | O=C(Nc1cc(O)cc(Cc2ccccc2)c1)c1ccc(OC(F)(F)F)cc1 | 10 (≈ 25.8 µM) | –
9 | O=C(Nc1cc(O)cc(Cc2ccccc2)c1)c1cccnc1Cl | 5 (≈ 14.8 µM) | –
10 | Cc1ccc(C(=O)Nc2cc(O)cc(Cc3ccccc3)c2)cc1 | 1.25 (≈ 3.94 µM) | –
11 | O=C(Nc1cc(O)cc(Cc2ccccc2)c1)c1ccc(Cl)cc1Cl | 5 (≈ 13.4 µM) | –
12 | O=C(Nc1cc(O)cc(Cc2ccccc2)c1)c1ccccc1Cl | 2.5 (≈ 7.4 µM) | –
13 | O=C(Nc1cc(O)cc(Cc2ccccc2)c1)c1cccs1 | 2.5 (≈ 8.08 µM) | –
14 | CCC1CCC(C(=O)Nc2cc(O)cc(Cc3ccccc3)c2)CC1 (stereo unspecified) | 2.5 (≈ 7.41 µM) | –
15 | O=C(Nc1cc(O)cc(Cc2ccccc2)c1)C1CCCCC1 | 0.625 (≈ 2.02 µM) | MIC [2]: 0.39 µg/mL (≈ 1.26 µM); MIC (Staphylococcus aureus): > 50 µg/mL; MIC (Escherichia coli): > 50 µg/mL; MIC (Enterococcus faecalis): > 50 µg/mL; IC50 (HepG2): > 161 µM; IC50 (RAW264.7): > 323 µM; selectivity ratio [3]: > 80; selectivity ratio [4]: > 160
16 | Nc1cc(Cc2ccccc2)cc(NC(=O)c2ccccc2)c1 | 10 (≈ 33.1 µM) | –
17 | CC(=O)Nc1cc(O)cc(Cc2ccccc2)c1 | > 100 | –
18 | Cc1nnsc1C(=O)Nc1cc(O)cc(Cc2ccccc2)c1 | 10 (≈ 30.7 µM) | –
19 | O=C(Nc1cc(O)cc(Cc2ccccc2)c1)C1CCCC1 | 2.5 (≈ 8.46 µM) | –
20 | COc1cc(Cc2ccccc2)cc(NC(=O)c2ccccc2)c1 | > 50 | –
21 | CC(C)(C)c1ccc(C(=O)Nc2cc(O)cc(Cc3ccccc3)c2)cc1 | 2.5 (≈ 6.95 µM) | –
22 | O=C(Nc1cc(O)cc(Cc2ccccc2)c1)C1CCOCC1 | 6.25 (≈ 20.1 µM) | –

Row | Compound | MIC [1] [µg/mL] | other results
23 | O=C(Nc1cc(O)cc(Cc2ccccc2)c1)c1cc(C(F)(F)F)cc(C(F)(F)F)c1 | > 25 | –
24 | O=C(Nc1cc(O)cc(Cc2ccccc2)c1)C1CC1 | 5 (≈ 18.7 µM) | –
25 | CCCCCc1cc(O)cc(NC(=O)C2CCCCC2)c1 | > 50 | –
26 | O=C(Nc1cc(O)cc(Cc2ccccc2)c1)N1CCOCC1 | 12.5 (≈ 40 µM) | –
27 | Cc1ccc(C)c(Cc2cc(O)cc(NC(=O)C3CCCCC3)c2)c1 | > 50 | –
28 | Oc1cccc(Cc2ccccc2)c1 | > 50 | –
29 | O=C(Nc1cc(O)cc(Cc2ccccc2)c1)c1ccc(C(F)(F)F)cc1 | 5 (≈ 13.5 µM) | –
30 | CC(C)(C)C1CCC(C(=O)Nc2cc(O)cc(Cc3ccccc3)c2)CC1 (stereo unspecified) | > 50 | –
31 | O=C(Nc1cc(O)cc(Cc2ccccc2)c1)C12CC3CC(CC(C3)C1)C2 | > 50 | –
32 | O=C(Nc1cc(O)cc(Cc2ccccc2)c1)c1ccccc1 | 5 (≈ 16.5 µM) | MIC [2]: 0.39 µg/mL (≈ 1.29 µM); MIC (Staphylococcus aureus): > 50 µg/mL; MIC (Escherichia coli): > 50 µg/mL; MIC (Enterococcus faecalis): > 50 µg/mL; IC50 (HepG2): > 330 µM; IC50 (RAW264.7): > 330 µM; selectivity ratio [3]: > 20; selectivity ratio [4]: > 20
33 | O=C(Nc1cc(O)cc(C(O)c2ccccc2)c1)c1ccccc1 (stereo unspecified) | > 50 | –
34 | O=C(Nc1cc(O)cc(Cc2ccccc2)c1)c1ccc(F)c(Cl)c1 | 5 (≈ 14.1 µM) | –
35 | CCCc1cc(O)cc(NC(=O)C2CCCCC2)c1 | > 50 | –
36 | O=C(Nc1cc(O)cc(Cc2ccccc2)c1)c1ccc([N+](=O)[O-])cc1 | > 50 | –
37 | O=C(Nc1cc(O)cc(Cc2ccccc2)c1)c1cccc(Cl)c1 | 2.5 (≈ 7.4 µM) | –
38 | O=C(Nc1cc(O)cc(Cc2ccccc2)c1)c1ccc(Cl)cc1 | 2.5 (≈ 7.4 µM) | –
39 | CC(C)C(=O)Nc1cc(O)cc(Cc2ccccc2)c1 | 5 (≈ 18.6 µM) | –
40 | CC1(C)S[C@@H]2[C@H](NC(=O)[C@H](N)c3ccc(O)cc3)C(=O)N2[C@H]1C(=O)O [AMOXICILLIN] | – | MIC (Staphylococcus aureus): 0.78 µg/mL (≈ 2.13 µM)
41 | NNC(=O)c1ccncc1 [ISONIAZID] | 0.1 (≈ 0.729 µM) | MIC [2]: 0.41 µg/mL (≈ 2.99 µM)
42 | CC1COc2c(N3CCN(C)CC3)c(F)cc3c(=O)c(C(=O)O)cn1c23 (stereo unspecified) [OFLOXACIN] | – | MIC (Staphylococcus aureus): 0.31 µg/mL (≈ 0.858 µM); MIC (Escherichia coli): 1.25 µg/mL (≈ 3.46 µM)
43 | CO[C@H]1/C=C/O[C@@]2(C)Oc3c(C)c(O)c4c(O)c(c(/C=N/N5CCN(C)CC5)c(O)c4c3C2=O)NC(=O)/C(C)=C\C=C\[C@H](C)[C@H](O)[C@@H](C)[C@@H](O)[C@@H](C)[C@H](OC(C)=O)[C@@H]1C [RIFAMPIN] | – | MIC [2]: 0.003 µg/mL (≈ 0.00365 µM)
